Measured values published in PubChem BioAssay AID635 (SRMLSC, 2007).
In all, about 1,300 compounds went through this assay and about 40 (3%) were called active. The list is a sample of the results. Measured potencies and affinities stand elsewhere. A number with no mark means an inactive call. How the calls were made is not given here.

Test: growth inhibition of wild-type E. coli BW25113 pool, dose response, OD615 (AID 635);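 further: growth measured after 20 h with compound at 37 °C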
Conditions: pooled mutant strains; at 100 µM (top of the series)
Method in brief: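 Material: Keio BW25113 knockout pool, 1,275 strains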
`CC(C)c1nnc(NC(=O)c2c(O)c3cccc4c3n(c2=O)CC4)s1` gave a growth inhibition of -11%. `CCn1cc(C(=O)O)c(=O)c2cc(OC)ccc21` gave a growth inhibition of -5.37%. `CCn1c2ccccc2c2nnc(SCc3ccccc3)nc21` showed a growth inhibition of -4.04%. Compound `N#Cc1c(NC(NC(=O)c2ccco2)C(=O)c2ccccc2)sc2c1CCCC2` (stereo unspecified) has a growth inhibition of 1.57%. `CCCCCC(=O)Nc1ccccc1N1CCN(c2ccccc2)CC1` showed a growth inhibition of 1.48%. With `c1ccc(-c2oc3ncnc(NCCCn4ccnc4)c3c2-c2ccccc2)cc1` the growth inhibition was 13.2%. `Cc1cccc(N2CCN(C(=O)C34CC5CC(CC(C5)C3)C4)CC2)c1C` gave a growth inhibition of 4.49%. `CCOC(=O)C1CCN(C(c2cccnc2)c2c(NC(=O)c3ccco3)sc(C)c2C)CC1` (stereo unspecified) showed a growth inhibition of -3.15%. With `Cc1ccc(SC/C(O)=C(\C#N)c2nc3ccccc3s2)cc1` the growth inhibition was 0.79%. In the case of `Cn1c(-c2ccc3c(c2)OCO3)cnc1N`, the growth inhibition is reported as -1.76% (active). For `CCOC(=O)C1CN(c2cc3c(cc2F)c(=O)c(C(=O)O)cn3CC)OC1C(=O)OCC` (stereo unspecified), the growth inhibition was 0.67%. Work on `Cc1ccc(C2C(S(C)(=O)=O)=C(O)C(=O)N2c2ccccc2)cc1` (stereo unspecified) (tested in a mixture with another compound) yielded a growth inhibition of 3.27%. `Brc1cccc(-c2n[nH]c(-c3ccccc3)n2)c1` showed a growth inhibition of 4.22%. In the case of `COc1nnc(-c2ccc(N3CCCCC3)c(N)c2)c2ccccc12`, the growth inhibition is reported as 9.66%. `Cc1cc(Cl)cc(C)c1OCCCCn1ccnc1` showed a growth inhibition of 8.19%. `COC(=O)c1cccc(-n2nnnc2SCC(=O)Nc2nc3c(s2)CCCC3)c1` gave a growth inhibition of -0.44%. `Cc1nn(-c2ccccc2)c2sc(C(=O)N(CC(=O)NC(C)(C)C)Cc3ccco3)cc12` showed a growth inhibition of -4.44%. In the case of `CC(C)C(c1nnnn1C1CCCC1)N1c2ccccc2CC1C` (stereo unspecified), the growth inhibition is reported as 0.18%. Compound `COc1ccc2nc(NC(=O)C3CCCN(S(=O)(=O)c4cccs4)C3)sc2c1` (stereo unspecified) has a growth inhibition of -10.2%. Work on `O=C(Nc1cccc(C(F)(F)F)c1)N1CCC(c2nc(-c3ccc(F)cc3)no2)CC1` yielded a growth inhibition of -2.79%. With `COc1ccc(Oc2cn[nH]c2-c2ccc(O)cc2O)cc1` the growth inhibition was -1.15%. Compound `Cc1nc2c(C(=O)NCc3ccc4c(c3)OCO4)c[nH]n2c(=O)c1Cc1ccccc1F` has a growth inhibition of 0.56%. In the case of `CCC(C(=O)Nc1ccccc1OC)n1c(C(=O)OC)cc2ccsc21` (stereo unspecified), the growth inhibition is reported as 2.88%. For `CCc1nc(N2CCCCC2)c2oc3ccccc3c2n1`, the growth inhibition was -3.08%. `Cc1cccc(S(=O)(=O)Nc2nc3ccccc3nc2NCc2ccco2)c1` showed a growth inhibition of 2.5%. In the case of `CCc1ccc2oc(=O)cc(CN(C)Cc3ccccc3)c2c1`, the growth inhibition is reported as 0.54%. For `Cc1ccc(SCC(=O)N(Cc2nc(-c3ccccc3)no2)C(C)C)cc1`, the growth inhibition was 3.99%. `COc1ccc(OCC(O)Cn2c(=N)n(Cc3ccccc3)c3ccccc32)cc1` (stereo unspecified) gave a growth inhibition of 12.8%. For `COC(=O)c1c(NC(=O)Cc2cccs2)sc2c1CCCC2`, the growth inhibition was 4.36%. `CCOC(=O)c1ccc(NC(=O)CCc2nc(-c3ccccc3Cl)no2)cc1` showed a growth inhibition of -0.84%. In the case of `CCCCOc1ccc(S(=O)(=O)N2CCCCCC2)cc1`, the growth inhibition is reported as 3.61%. `OC(COc1ccc(Cl)c2ccccc12)CN1CCN(c2ccccn2)CC1` (stereo unspecified) showed a growth inhibition of -3.05%. Compound `CCOc1cc(S(=O)(=O)N2CCN(Cc3ccccc3)CC2)ccc1Br` has a growth inhibition of -3.26%. `CC(C)(C)c1cc(C(F)(F)F)nc(SCCCNC(=O)c2ccco2)n1` gave a growth inhibition of 6.78%. Work on `CCCc1cc(C(=O)N2CCN(c3ccccc3C)CC2)cs1` yielded a growth inhibition of 3.4%. For `Cc1cc(C)c(C#N)c(SCC(=O)OC2CCCCC2)n1`, the growth inhibition was 4.58%. For `COc1cccc(-c2csc(N3CCN(C(=O)C4CCCCC4)CC3)n2)c1`, the growth inhibition was -1.87%. `O=C(COc1ccccc1)Nc1ccccc1N1CCCCC1` showed a growth inhibition of -2.29%. With `O=c1n(Cc2ccccc2)c2cc(Cl)cnc2n1Cc1ccccc1` the growth inhibition was -2.48%. With `CCOC(=O)c1nnn(-c2nonc2-n2cccc2)c1CN1CCC(C)CC1` the growth inhibition was 3.87%. `CC1CCN(S(=O)(=O)c2ccc(Cl)cc2Br)CC1` gave a growth inhibition of 7.88%. `COc1ccc(-c2[nH]ncc2Oc2ccccc2OC)c(O)c1` gave a growth inhibition of 7.41%. With `CCOC(=O)N1CCN(c2nc3ccccc3nc2C(C#N)S(=O)(=O)c2ccc(C)cc2)CC1` (stereo unspecified) the growth inhibition was -1.57%. Compound `CC(C)c1ccc(Nc2nc(NCc3ccco3)nc(N3CCOCC3)n2)cc1` has a growth inhibition of -1.77%. With `CCCCN1C(=O)C2ON(c3ccccc3C)C(c3ccco3)C2C1=O` (stereo unspecified) the growth inhibition was 3.87%. `CC(C)(C)n1nnnc1C(c1cccs1)N(Cc1ccccc1)Cc1cccnc1` (stereo unspecified) gave a growth inhibition of 3.16%. `COc1ccc2[nH]c(=O)c(CN(C(=O)NC3CCCCC3)C3CCCCC3)cc2c1` showed a growth inhibition of -1.14%. In the case of `Clc1ccc(OCc2nc(-c3ccccn3)n[nH]2)cc1`, the growth inhibition is reported as 3.08%. With `CN(Cc1ccccc1)C(=O)CSc1nc2ccccc2c(=O)n1Cc1ccco1` the growth inhibition was 4.9%. `Cc1cc(Nc2ccccc2)nc(-c2ccccc2O)n1` gave a growth inhibition of 1.65%. `O=C(c1ccc2c(=O)n(C3CCCC3)c(=S)[nH]c2c1)N1CCN(C2CCCCC2)CC1` gave a growth inhibition of 0.27%. With `COc1cccc(NC(=O)N2CCN(c3cccc(C)c3C)CC2)c1` the growth inhibition was -2.15%. With `O=C(c1cc2ccccc2o1)N1CCN(c2ccccc2Cl)CC1` the growth inhibition was -2.73%. In the case of `Cc1cc(NC(=O)C2CCCCC2)nc2c1c(=O)oc1ccccc12`, the growth inhibition is reported as -2.5%. `Fc1ccc(Br)cc1C1C=C(c2ccc(Br)s2)Nc2ncnn21` (stereo unspecified) showed a growth inhibition of -4.11%. For `Cc1ccccc1Cn1nc(C)c(NC(=O)c2noc3c2CCc2ccccc2-3)c1C`, the growth inhibition was -4.26%. Work on `COC(=O)c1ccc(OC)c(CSc2nnc(COc3ccccc3)o2)c1` yielded a growth inhibition of 0.08%. In the case of `CCOc1cccc(NC(=O)C2CC(=O)N(C)C(=Nc3cccc(F)c3)S2)c1` (stereo unspecified), the growth inhibition is reported as -8.98%. With `CC1Cc2ccccc2N1C(=O)Cn1c(=O)oc2cc(S(=O)(=O)NC3CCCC3)ccc21` (stereo unspecified) the growth inhibition was -2.66%. Compound `Cc1onc(-c2ccccc2)c1C(=O)Nc1nnc(N(C)Cc2ccccc2)s1` has a growth inhibition of -4.99%. `O=C(CSc1nc2ccccc2o1)Nc1nc2c(s1)CCCC2` showed a growth inhibition of -2.1%. Work on `Clc1ccc(Cl)c(-c2nn3c(COc4ccccc4)nnc3s2)c1` yielded a growth inhibition of 2.46%. Compound `N#Cc1cn(Cc2cccc(Cl)c2)c2ccccc12` has a growth inhibition of 7.22%. With `COCCCN1C(=O)c2[nH]nc(-c3ccccc3O)c2C1c1ccc(Cl)cc1` (stereo unspecified) the growth inhibition was -4.43%. `CCCN(CCC)S(=O)(=O)c1ccc(C(=O)Nc2nnc(-c3cccc(OC)c3)o2)cc1` showed a growth inhibition of -1.14%. Work on `O=C(CCSc1nc(-c2ccco2)cc(C(F)(F)F)n1)N1CCCc2ccccc21` yielded a growth inhibition of -1.07%. With `O=C(Nc1nc(SCc2ccc(F)cc2)ns1)c1ccco1` the growth inhibition was 8.93%. `O=C(COc1ccccc1)Nc1nnc(-c2ccc(Cl)s2)o1` gave a growth inhibition of 2.47%. With `COc1cc2cc(C(c3nnnn3C3CCCCC3)N(C)C3CCCCC3)c(=O)[nH]c2cc1OC` (stereo unspecified) the growth inhibition was -2.92%. Compound `CN(C1CCCCC1)S(=O)(=O)c1ccc(NC(=O)c2ccc(Br)o2)cc1` has a growth inhibition of -1.39%. In the case of `O=S(=O)(N1CCCCC1)n1c(Cc2ccccc2)nc2ccccc21`, the growth inhibition is reported as 2.59%. For `CCN(CC)c1nc(N)c2c(N)nc3c(c2c1C#N)CC(c1ccccc1)O3` (stereo unspecified), the growth inhibition was 9.58%. With `CC(C)(C)OC(=O)N1CCC[C@H]1c1nnc(SCc2ccc(Cl)cc2Cl)o1` the growth inhibition was 6.74%. Work on `CC1(C)CC(=O)C=C(NCCN2CCN(C(=O)Nc3ccc(Cl)c(Cl)c3)CC2)C1` yielded a growth inhibition of 3.54%. Work on `CCn1cc(C(=O)O)c(=O)c2cnc(N3CCN(C(=O)Nc4ccccc4)CC3)nc21` yielded a growth inhibition of 5.46%. With `CCOC(=O)c1c(NS(=O)(=O)c2cccc(OC)c2)sc2c1CCC2` the growth inhibition was 0.74%. Work on `Cc1ccc2[nH]c(=O)c(C(c3nnnn3C3CCCC3)N(Cc3cccnc3)Cc3ccco3)cc2c1` (stereo unspecified) yielded a growth inhibition of 0.6%. For `O=c1c(-c2nc3ccccc3o2)c2oc3ccccc3n2c2ccccc12`, the growth inhibition was -2.69%. `CCn1c(CNc2cccc(Cl)c2)nnc1SCC(=O)OC1CCCCC1` showed a growth inhibition of 1.08%. In the case of `Cc1csc(NC(=O)c2cccc(Cn3nc(C)c(Br)c3C)c2)n1`, the growth inhibition is reported as 1.33%. `COc1ccc(C(=O)Nn2cnc3scc(-c4cccs4)c3c2=O)c(O)c1` showed a growth inhibition of 0.89%.
